Results collected from several papers.
Protocols differ between the studies behind these lines.
SLC10A2: Ileal sodium/bile acid cotransporter (SLC10A2, Homo sapiens, UniProt Q12908)
SETD7: Histone-lysine N-methyltransferase SETD7 (SETD7, Homo sapiens, UniProt Q8WTS6)

`CNC(=C[N+](=O)[O-])NCCSCc1ccc(CN(C)C)o1` has an inhibition of 30.2% (SLC10A2; transporter uptake; inhibitor; radiometric; 1 mM).
With `CCN(c1cc(C#CCN2CCOCC2)cc(C(=O)NCc2c(C)cc(C)[nH]c2=O)c1C)[C@H]1CC[C@H](N(C)CCOC)CC1` the inhibition was 20% (Histone-lysine N-methyltransferase SETD2 (SETD2, Homo sapiens, UniProt Q9BYW2); enzyme activity; inhibitor; 1 µM).
With `CC(=O)N[C@H]1CSSC[C@@H](C(=O)N[C@H](Cc2c[nH]c3ccccc23)C(N)=O)NC(=O)[C@@H](Cc2ccccc2)NC(=O)[C@H](CCCNC(=N)N)NC1=O` the inhibition was 0% (Melanocortin receptor 5 (MC5R, Homo sapiens, UniProt P33032); ligand displacement; radioligand; 10 µM; 40 min).
The inhibition of `CSCCC(NC=O)C(=O)NC(C)C(=O)O` (stereo not drawn) is reported as 7% (SETD7; cell-free assay; 10 µM).
For `CN1CC(Oc2cnc(C#N)cc2-c2ccn3nc(NC(=O)C4CC4)cc3c2)C1`, the inhibition was 1% (Serine/threonine-protein kinase 35 (STK35, Homo sapiens, UniProt Q8TDR2); enzyme activity; inhibitor; 1 µM).
`O=c1c(O)cccc2c([C@H]3Oc4cc(O)cc(O)c4C[C@H]3O)cc(O)c(O)c12` has an inhibition of 16% (SETD7; cell-free assay; 10 µM).
`O=C(O)c1cc(=O)c2c(OCC(O)COc3cccc4oc(C(=O)O)cc(=O)c34)cccc2o1` has an inhibition of less than 10% (SLC10A2; transporter uptake; inhibitor; radiometric; 1 mM).
The inhibition of `O=c1c(O)cccc2cc(O)c(O)c(O)c12` is reported as 27% (SETD7; cell-free assay; 10 µM).
With `C=C[C@H]1C[N@@]2CC[C@H]1C[C@H]2[C@H](O)c1ccnc2ccc(OC)cc12` the inhibition was 59.9% (SLC10A2; transporter uptake; inhibitor; radiometric; 1 mM).
